Compound activity: PubChem, several laboratories
LMPTP inh = LMPTP (human) inhibition. P24666. recombinant LMPTP-A, OMFP fluorogenic substrate, fluorescence intensity. inhibition, % at 20 µM. 0.22% of 360,000 active;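 active means compounds that cut the enzyme signal by at least half of the control window in the single-dose screen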
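Assay system: LMPTP-A phosphatase enzyme | Input: 0.625 nM enzyme | Also added: Fluorogenic phosphatase substrate OMFP at 400 µM final | Compound dosing: One test concentration per compound, 20 µM, with 3% DMSO overall | Schedule: 50 min enzyme reaction at room temperature, protected from light | Signal: Fluorescence intensity | Benchmarks: no-enzyme and uninhibited controls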
STEP block = blocks human striatal-enriched tyrosine phosphatase | P54829 | recombinant STEP, OMFP fluorogenic substrate, fluorescence | inhibition, % at 20 µM | 0.25% of 360,000 active;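 active means inhibition at 20 µM, scaled per plate between control wells, above about 37%, limit read from the data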
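Assay system: isolated STEP enzyme. Buffer or medium: pH 6.0 Bis-Tris with DTT and Tween 20. Also added: fluorogenic phosphatase substrate OMFP at 25 µM final. Dosing: 20 µM, 1% DMSO. Timing: 20 min reaction, room temperature, in the dark. Measured by: fluorescence intensity, excitation 480 nm, emission 540 nm. Evaluation: normalized % inhibition.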
Scp-1 inhibitor = inhibitors of human Scp-1 phosphatase; AID 493091; 0.88% of 340,000 active; Recombinant Scp1, phosphopeptide, malachite green phosphate absorbance; Q9GZU7; inhibition, % at 20 µM;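 active means inhibition above about 50% at 20 µM, limit read from the data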
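Assay system: SCP-1 catalytic fragment, aa 76-261 | Buffer or medium: Tris acetate buffer pH 5.5 with MgCl2 and Tween-20 | Compound: One concentration, 20 µM, with 1.0% DMSO | Also added: Phospho 17-mer peptide substrate | Signal: Absorbance at 630 nm | Incubation: 45 min enzyme reaction at room temperature | Measure: % inhibition of SCP-1 phosphate liberation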
F508del corr = correctors of CFTR F508del function in bronchial epithelial cells; AID 720511; CFBE cells, YFP halide quenching; stimulated with forskolin plus potentiator P3; % fluorescence drop versus neutral controls; 0.36% of 350,000 active; activity (quench increase), % at 7.58 µM;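 active means mean added fluorescence quench of at least 8% versus neutral control, with both replicates also reaching 8%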;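 further: cells transiently co-express mutant CFTR-F508del with the halide-sensitive YFP; corrector assay measuring rescue of mutant channel to the surface after 24 h compound exposure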
DNMT1 inh = DNMT1 (human) enzyme inhibition; inhibition (reported as % activation of signal), % at 10 µM; AID 588458; DNMT1 molecular beacon, Hinp1I cleavage, fluorescence; 0.83% of 360,000 active; in the data active means inhibition above about 50%
SUMO1-SIM PPI = SUMO1-SIM interaction modulation. 0.33% of 360,000 active. SUMO1 binding to a labelled peptide, TR-FRET, 1 h. P63165. AID 602429. inhibition, % at 20 µM; in the data active means inhibition above about 37%
Scp1 confirm = confirmation of human Scp-1 phosphatase inhibitors; 61% of 2,500 active; recombinant SCP-1 catalytic domain, phosphate release, malachite green absorbance; shares compounds with Scp-1 inhibitor; AID 540281; inhibition, % at 20 µM
Scp-1 MG ctr = colorimetric interference in Scp-1 counter-screen; 2,500 tested, under 10 active; AID 540313; Colorimetric interference counterscreen, malachite green absorbance 630 nm; apparent inhibition (interference), % at 20 µM; shares compounds with Scp-1 inhibitor;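 further: compounds added after enzyme reaction finished so only phosphate colour detection is probed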
Scp-1 Tm shift = validation of human Scp-1 inhibitors by thermal shift binding | thermal shift relative to vanadate control, % at 40 µM | Recombinant SCP1, Sypro Orange thermal shift Tm | shares compounds with Scp-1 inhibitor | 25% of 1,500 active;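 active means substances whose mean melting-temperature shift, as a percentage of the reference inhibitor's shift, reaches about 5.3%, limit read from the data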
A number is an active result; 0 = inactive; - = not tested or not shown. Sampled rows, rich in hits. Any-hit rate of the full collection: about 1.6%.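 How the source made its calls, unless noted: active means inhibition of at least 30% at 20 µM; inactive means the rest.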

SMILES	LMPTP inh	STEP block	Scp-1 inhibitor	F508del corr	DNMT1 inh	SUMO1-SIM PPI	others
COc1ccc(S(=O)(=O)Nc2cccc3c2O[C@@H](CN(C)S(=O)(=O)c2cn(C)cn2)[C@@H](C)CN([C@@H](C)CO)C3=O)cc1	-	-	-	0	-	-
CCn1c(=O)c(C(=O)NCc2ccc(F)cc2)c(O)c2ccccc21	0	0	0	0	0	0
CC(=Cc1ccccc1)C=C1SC(=S)N(CCCC(=O)Nc2ccc(C(=O)O)cc2)C1=O	61	0	-	0	0	0
N#Cc1ccccc1N1CCN(C(=O)c2ccc(NC(=O)c3ccc(Br)o3)cc2)CC1	0	0	60.4	-	0	0	Scp1 confirm=73.0;Scp-1 MG ctr=0;Scp-1 Tm shift=0
O=C(NN=C1CCCC1)c1cc(O)cc(O)c1	0	0	52.0	0	0	0	Scp1 confirm=53.5;Scp-1 MG ctr=0;Scp-1 Tm shift=0
Cc1cc(C(=O)O)cc(S(=O)(=O)NNC(=O)c2cccs2)c1C	0	0	53	0	0	0	Scp1 confirm=0;Scp-1 MG ctr=0
CCCNC(=O)N[C@@H]1CC[C@@H](CC(=O)NC2CCC2)O[C@@H]1CO	-	-	-	0	-	-
COc1ccc(NC(=S)N(CCCN2CCOCC2)C(C)c2cc3ccccc3o2)cc1 (stereo unspecified)	0	0	64	0	0	0	Scp1 confirm=0;Scp-1 MG ctr=0
Cc1ccc(NC(=O)CN2C(=O)N/C(=C/c3ccc(N4CCOCC4)cc3)C2=O)cc1	0	0	0	-	0	0
COC(=O)Cn1c(=NC(=O)c2cc(-c3cccs3)nc3ccccc23)sc2cc(S(N)(=O)=O)ccc21	0	0	0	9.5	0	0
O=C(Nc1ccc(Cl)cc1)OCc1cn(-c2ccc(Cl)cc2)nn1	0	0	84.0	-	0	0	Scp1 confirm=0;Scp-1 MG ctr=0
CCCNC(=O)c1ccc2c(=O)c(O)c(-c3cccc(Br)c3)[nH]c2c1	0	0	0	8.4	0	0
CNC[C@H]1OCCCC[C@H](C)Oc2ccc(NS(=O)(=O)c3ccc(Cl)cc3)cc2C(=O)N([C@H](C)CO)C[C@@H]1C	-	-	-	0	-	-
Cc1ccc(S(=O)(=O)NC(=O)c2ccc(-c3ccc(C)c4ccccc34)o2)cc1	0	0	61	0	0	0	Scp1 confirm=77;Scp-1 MG ctr=0;Scp-1 Tm shift=0
O=C(CC1OC(=O)c2ccccc21)NNC(=O)c1ccc(F)cc1 (stereo unspecified)	0	0	0	0	0	0	Scp1 confirm=0;Scp-1 MG ctr=0
COc1ccccc1-c1ccc2c(c1)O[C@H](CN(C)C)[C@@H](C)CN([C@@H](C)CO)S2(=O)=O	-	-	-	0	-	-
N#Cc1ccccc1OCC(=O)OCCCOC(=O)COc1ccccc1C#N	0	0	96.4	0	0	0	Scp1 confirm=0;Scp-1 MG ctr=0
CNC(=O)C[C@H]1CC[C@@H]2[C@H](COc3ccc(NC(=O)c4cccc(OC)c4)cc3C(=O)N2C)O1	-	-	-	0	-	-
Nc1ccn([C@@H]2O[C@H](C(=O)NCC(F)(F)F)[C@@H](O)[C@H]2O)c(=O)n1	0	0	-	10.1	0	0
COc1cc(/C=C2\SC(=S)N(CCCCC(=O)O)C2=O)ccc1OS(=O)(=O)c1ccc(C)cc1	0	0	50.7	0	0	0	Scp1 confirm=47.9;Scp-1 MG ctr=0;Scp-1 Tm shift=14.6
c1ccc2c(c1)nc(N1CCCCCC1)c1ccccc12	0	0	111.9	0	0	0	Scp1 confirm=96.9;Scp-1 MG ctr=0;Scp-1 Tm shift=0
COc1c(N2CCN[C@H](C)C2)c(F)cc2c(=O)c(C(=O)O)cn(C3CC3)c12	-	-	0	-	-	-
O=C(C[C@@H]1CC[C@H]2[C@@H](COC[C@H](O)CN2C(=O)c2ccccc2F)O1)NCc1ccc(-c2ccccc2)cc1	-	-	-	0	-	-
COc1ccc(-n2nnnc2CNC(=O)C(=O)c2c[nH]c3ccccc23)cc1	0	0	0	0	0	0
C[C@@H](CN1C2=NC[C@H](C)N2C[C@H]1Cc1ccc(O)cc1)NC(=O)CCC1CCCCC1	0	0	0	0	0	0
SMILES	LMPTP inh	STEP block	Scp-1 inhibitor	F508del corr	DNMT1 inh	SUMO1-SIM PPI	others
COc1ccc(S(=O)(=O)N(C)C[C@H]2Oc3ccc(NS(C)(=O)=O)cc3CC(=O)N([C@@H](C)CO)C[C@H]2C)cc1	-	-	-	0	-	-
Cc1noc(C)c1NC(=O)N(C)C[C@@H]1Oc2ccc(NC(=O)c3ccncc3)cc2C(=O)N([C@@H](C)CO)C[C@@H]1C	-	-	-	0	-	-
CCOc1ccccc1NC(=O)N1CCC(NC(=O)c2cccc(C)c2)CC1	0	0	99	-	0	0	Scp1 confirm=67;Scp-1 MG ctr=0;Scp-1 Tm shift=0
O=C(COCC(=O)Nc1cccc(C(F)(F)F)c1)Nc1cccc(C(F)(F)F)c1	0	0	0	-	0	0
Cc1noc(C)c1S(=O)(=O)N(C)C[C@H]1Oc2ccc(NS(=O)(=O)c3cn(C)cn3)cc2C(=O)N([C@H](C)CO)C[C@@H]1C	0	0	53	0	0	0	Scp1 confirm=0;Scp-1 MG ctr=0
C[C@H](NC(=O)c1ccco1)C(=O)NNC(=O)c1ccc(F)cc1	0	0	99	0	0	0	Scp1 confirm=0;Scp-1 MG ctr=0
C[C@@H]1CN([C@@H](C)CO)C(=O)Cc2cc(NS(=O)(=O)c3cccs3)ccc2O[C@H]1CN(C)C(=O)Nc1ccc2c(c1)OCO2	-	-	-	0	-	-
COCC(=O)N(C)C[C@@H]1Oc2cc(-c3ccccc3F)ccc2S(=O)(=O)N([C@@H](C)CO)C[C@H]1C	-	-	-	0	-	-
O=C(CSc1nc2ccccc2[nH]1)NC1CCCC1	0	0	62	0	0	0	Scp1 confirm=45;Scp-1 MG ctr=0;Scp-1 Tm shift=0
Cc1noc(C)c1S(=O)(=O)Nc1ccc2c(c1)CC(=O)N([C@@H](C)CO)C[C@@H](C)[C@@H](CN(C)S(=O)(=O)c1c(C)noc1C)O2	-	-	-	0	-	-
COCCN(C(=O)COC(=O)COc1ccc2c(c1)CCC2)c1c(N)n(Cc2ccccc2)c(=O)[nH]c1=O	0	0	0	0	0	0
N#CCCN(C(=O)COC(=O)Cc1ccc(Br)cc1)c1ccccc1	0	0	0	0	0	0
C/C=C/c1ccc([C@H]2[C@@H](CN(C)C(=O)CC)N(C(=O)C3CC3)[C@H]2CO)cc1	-	-	-	0	-	-
O=C(CN1C(=O)c2ccccc2C1=O)NN1C(=O)c2ccccc2C1=O	0	0	55.5	-	0	0	Scp1 confirm=0;Scp-1 MG ctr=0
CC[N+]1(C)CC2CCC(C)(C1)C2(C)C (stereo unspecified)	0	0	56	0	0	0	Scp1 confirm=39;Scp-1 MG ctr=0;Scp-1 Tm shift=0
CC1CCN(C(=S)NC(=O)c2ccc(C(C)(C)C)cc2)CC1	0	0	0	0	0	45
N#Cc1cc2c(nc1SCC(=O)Nc1sc3c(c1C#N)CCC3)CCC2	0	0	0	-	0	0
O=C1/C(=C\c2ccco2)SC(=S)N1Cc1ccccc1	0	0	0	-	0	0
